Reference: ChEMBL document CHEMBL3414486, “Synthesis of heterocycle-modified betulinic acid derivatives as antitumor agents” (Eur J Med Chem, 2015)

What was measured:
[1] = Cytotoxicity against human HCT116 cells assessed as growth inhibition after 96 hrs by SRB assay; type: functional, cell-based; conditions: HCT-116, 96 h
Method in brief: (§1)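 SRB viability assay. Cells are seeded for 24 h, then exposed for 96 h to a concentration series from 20 mM DMSO stocks, with a DMSO control. Cells are fixed in 50% TCA (2 h, 4 °C), stained with 0.4% SRB for 10 min and washed with 1% acetic acid. Bound dye is dissolved in 10 mM Tris base and read at 515 nm. IC50 is averaged from at least 3 independent experiments. SI is IC50 in HAF divided by IC50 in the cancer line.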

HT-29 = test: Cytotoxicity against human HT-29 cells assessed as growth inhibition after 96 hrs by SRB assay; type: functional, cell-based; conditions: HT-29, 96 h; method in brief: as §1
[2] = Cytotoxicity against human PC3 cells assessed as growth inhibition after 96 hrs by SRB assay; type: functional, cell-based; conditions: PC-3, 96 h; method in brief: as §1
DU-145 = test: Cytotoxicity against human DU145 cells assessed as growth inhibition after 96 hrs by SRB assay; type: functional, cell-based; conditions: DU-145, 96 h; method in brief: as §1
MDA-MB-231 = test: Cytotoxicity against human MDA-MB-231 cells assessed as growth inhibition after 96 hrs by SRB assay; type: functional, cell-based; conditions: MDA-MB-231, 96 h; method in brief: as §1
4T1 = test: Cytotoxicity against mouse 4T1 cells assessed as growth inhibition after 96 hrs by SRB assay; type: functional, cell-based; conditions: 4T1, 96 h; method in brief: as §1
T47D = test: Cytotoxicity against human T47D cells assessed as growth inhibition after 96 hrs by SRB assay; type: functional, cell-based; method in brief: as §1
MCF7 = test: Cytotoxicity against human MCF7 cells assessed as growth inhibition after 96 hrs by SRB assay; type: functional, cell-based; conditions: MCF7, 96 h; method in brief: as §1
[3] = Cytotoxicity against human MCF7/ADR cells assessed as growth inhibition after 96 hrs by SRB assay; type: functional, cell-based; conditions: NCI/ADR-RES; method in brief: as §1
[4] = Cytotoxicity against HAF assessed as growth inhibition after 96 hrs by SRB assay; conditions: Homo sapiens; method in brief: as §1

For C=C(C)[C@@H]1CC[C@]2(C(=O)O)CC[C@]3(C)[C@H](CC[C@@H]4[C@@]5(C)CC[C@H](NC(=O)c6cccnc6Cl)C(C)(C)[C@@H]5CC[C@]43C)[C@@H]12, the IC50 [1] was over 25 µM, the IC50 (HT-29) was over 25 µM and the IC50 [2] was over 25 µM. It also gave an IC50 (DU-145) of over 25 µM, an IC50 (MDA-MB-231) of over 25 µM and an IC50 (4T1) of 16.1 µM. It also gave an IC50 (T47D) of 17.7 µM and an IC50 (MCF7) of over 25 µM.
Compound COc1cccc2c1C(=O)c1c(O)c3c(c(O)c1C2=O)C[C@@](O)(C(=O)CO)C[C@@H]3O[C@H]1C[C@H](N)[C@H](O)[C@H](C)O1 [DOXORUBICIN] has an IC50 [3] of 9.26 µM and an IC50 [4] of 0.016 µM.
In the case of C=C(C)[C@@H]1CC[C@]2(C(=O)O)CC[C@]3(C)[C@H](CC[C@@H]4[C@@]5(C)CC[C@H](NC(=O)C6CCCN6)C(C)(C)[C@@H]5CC[C@]43C)[C@@H]12 (stereo partly drawn), the IC50 [1] is reported as 17.5 µM, the IC50 (HT-29) is reported as 18.8 µM and the IC50 [2] is reported as 20.3 µM. For the same compound, the IC50 (DU-145) was 11 µM, the IC50 (MDA-MB-231) was 12.8 µM and the IC50 (4T1) was 8.03 µM. For the same compound, the IC50 (T47D) was 11 µM and the IC50 (MCF7) was 15.2 µM.
Work on C=C(C)[C@@H]1CC[C@]2(C(=O)O)CC[C@]3(C)[C@H](CC[C@@H]4[C@@]5(C)CC[C@H](NC(=O)c6cnc(C)cn6)C(C)(C)[C@@H]5CC[C@]43C)[C@@H]12 yielded an IC50 [1] of over 25 µM, an IC50 (HT-29) of over 25 µM and an IC50 [2] of over 25 µM. For the same compound, the IC50 (DU-145) was over 25 µM, the IC50 (MDA-MB-231) was over 25 µM and the IC50 (4T1) was over 25 µM. It also gave an IC50 (T47D) of over 25 µM and an IC50 (MCF7) of over 25 µM.
Compound C=C(C)[C@@H]1CC[C@]2(C(=O)O)CC[C@]3(C)[C@H](CC[C@@H]4[C@@]5(C)CC[C@H](NC(=O)c6cccnc6)C(C)(C)[C@@H]5CC[C@]43C)[C@@H]12 has an IC50 [1] of over 25 µM, an IC50 (HT-29) of over 25 µM and an IC50 [2] of over 25 µM. It also gave an IC50 (DU-145) of over 25 µM, an IC50 (MDA-MB-231) of over 25 µM and an IC50 (4T1) of over 25 µM. The IC50 (T47D) was over 25 µM and the IC50 (MCF7) was over 25 µM.
For C=C(C)[C@@H]1CC[C@]2(C(=O)O)CC[C@]3(C)[C@H](CC[C@@H]4[C@@]5(C)CC[C@H](NC(=O)c6cnccn6)C(C)(C)[C@@H]5CC[C@]43C)[C@@H]12, the IC50 [1] was over 25 µM, the IC50 (HT-29) was over 25 µM and the IC50 [2] was over 25 µM. The IC50 (DU-145) was over 25 µM, the IC50 (MDA-MB-231) was over 25 µM and the IC50 (4T1) was over 25 µM. It also gave an IC50 (T47D) of over 25 µM and an IC50 (MCF7) of over 25 µM.
With C=C(C)[C@@H]1CC[C@]2(C(=O)O)CC[C@]3(C)[C@H](CC[C@@H]4[C@@]5(C)CC[C@H](NC(=O)C6CCCCN6)C(C)(C)[C@@H]5CC[C@]43C)[C@@H]12 (stereo partly drawn) the IC50 [1] was 11.4 µM, the IC50 (HT-29) was 20.1 µM and the IC50 [2] was over 25 µM. It also gave an IC50 (DU-145) of 7.31 µM, an IC50 (MDA-MB-231) of 10.6 µM and an IC50 (4T1) of 7.87 µM. It also gave an IC50 (T47D) of 6.49 µM and an IC50 (MCF7) of 4.81 µM.
Work on C=C(C)[C@@H]1CC[C@]2(C(=O)O)CC[C@]3(C)[C@H](CC[C@@H]4[C@@]5(C)CC[C@H](NC(=O)c6ccncc6)C(C)(C)[C@@H]5CC[C@]43C)[C@@H]12 yielded an IC50 [1] of over 25 µM, an IC50 (HT-29) of over 25 µM and an IC50 [2] of over 25 µM. For the same compound, the IC50 (DU-145) was over 25 µM, the IC50 (MDA-MB-231) was over 25 µM and the IC50 (4T1) was over 25 µM. For the same compound, the IC50 (T47D) was over 25 µM and the IC50 (MCF7) was over 25 µM.
